In the library only some 3.9% were active in any assay of this set; here they are far more common.
CHOP inh: inhibitors of CHOP induction in ER stress response | CHO-K1 CHOP-promoter luciferase, tunicamycin-induced, 15-18 h | inhibition, % at 10 µM | actives 3.8% (n = 220,000);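 active = compounds that reduced the stress-induced luciferase reporter signal by more than about 70% of percent inhibition, limit read from the data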;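 also: 0% = tunicamycin plus vehicle and 100% = wells without tunicamycin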
697 NFkB inh: lowers PMA/ionomycin-induced NF-kB signal in 697 B cells | 697 B-cell NF-kB luciferase reporter, 16 h | actives 0.33% (n = 330,000) | inhibition, % at 4 µM | AID 435022; in the data active = inhibition above about 35%
UPR CHOP act: activators of apoptotic arm of unfolded protein response (CHOP); activation, % at 10 µM; AID 449763; actives 0.34% (n = 330,000); CHO-CHOP luciferase reporter, UPR activation, luminescence; percent of tunicamycin response over DMSO baseline;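 active = at 10 µM dose, activation of 40% or more, normalized to positive control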;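 also: 100% = tunicamycin at 10 µg/mL and 0% = DMSO alone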
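Material: CHO-CHOP cells, stable luciferase reporter of PERK-eIF2a-CHOP signalling; quantity: 500 reporter cells seeded per well; buffer or medium: F12 medium containing 10% fetal bovine serum; compound: one dose, 10 µM in 0.5% DMSO; incubation: 6 h compound treatment, 37 °C; measured by: Steady-Glo luciferase luminescence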
UPR XBP1 act: adaptive UPR (XBP1) activation; actives 0.33% (n = 330,000); CHO-XBP1 luciferase reporter, IRE1-XBP1 UPR activation, luminescence; percent of tunicamycin response, DMSO as zero; AID 463104; activation, % at 20 µM;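 active = versus positive control, 20 µM dose yields 30% or more activation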;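 also: 100% = tunicamycin at 10 µg/mL and 0% = DMSO only wells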
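Material: CHO-XBP1 cells stably carrying IRE1-XBP1-driven luciferase reporter | Medium: F12 with 10% serum | Compound dosing: 20 µM single concentration, DMSO 1% | Incubation: Overnight seeding at 37 °C, 6 h compound treatment at 37 °C | Detection: Steady-Glo luminescence read | Read-out basis: % activation of reporter signal versus tunicamycin and DMSO controls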
Jurkat NFkB inh: inhibitors of the PMA/ionomycin-induced NF-kB reporter in Jurkat cells; PMA/ionomycin-induced NF-kB luciferase reporter, luminescence; inhibition, % at 4 µM; actives 0.53% (n = 330,000); in the data active = inhibition above about 50%
Gli-Sufu block: Gli-Sufu pathway antagonism; AID 588413; actives 0.74% (n = 340,000); Sufu-KO-LIGHT fibroblasts, Gli luciferase reporter luminescence; inhibition, % at 5 µM;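 active = inhibition above about 55%, limit read from the data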;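 also: 0% = DMSO-treated cells and 100% = wells with medium but no cells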
CHOP confirm: confirmation of CHOP induction inhibitors. CHO-CHOP promoter luciferase reporter, tunicamycin-induced, luminescence. shares compounds with CHOP inh. AID 504437. inhibition, % at 10 µM. actives 45% (n = 2,100);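 active = mean of three repeat readings of reporter signal inhibition above a set limit, cut at about 70% in these data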;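 also: 0% = tunicamycin plus vehicle and 100% = wells lacking tunicamycin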
* marks the source's active call; other numbers are inactive results; nt = not tested or not shown.

SMILES	CHOP inh	697 NFkB inh	UPR CHOP act	UPR XBP1 act	Jurkat NFkB inh	Gli-Sufu block	CHOP confirm
COc1cc(C2c3cc4c(cc3OC(NNC(N)=S)C2C)OCO4)cc(OC)c1OC (configuration not stated)	nt	nt	nt	nt	nt	45	nt
CCOc1ccc(CNc2ccc(CNc3ncn[nH]3)cc2)cc1	6	5	3	0	12	-13	nt
CN1C(=O)NC(c2ccccc2)C2=C1CN(c1ccc3ccccc3c1)C2=O (configuration not stated)	96*	-2	-1	-4	4	-5	15
CCOc1ccc(NC(=O)CCSc2nc3c(c(CC)c2C#N)C(=O)CC(C)(C)C3)cc1	54	14	-4	-3	0	-2	nt
COc1cc2c(cc1OC)CN(C(=O)CNS(=O)(=O)c1ccc(C)c(C)c1)CC2	nt	20	1	-1	6	-9	nt
COc1ccc(-c2[nH]ncc2N=Nc2cc(C)cc(C)c2)cc1	104*	-25	2	2	30	1	102*
O=S(=O)(/C(=C/c1ccc(C(F)(F)F)cc1)c1nc2ccccc2[nH]1)c1ccccc1	109*	nt	nt	nt	nt	-18	134*
COc1ccc(C2NCCc3c2[nH]c2ccccc32)cc1CSc1nc2ccccc2s1 (configuration not stated)	99*	nt	nt	nt	nt	10	45
O=C(CN1c2ccccc2Sc2ccccc21)NNC(=O)Nc1cccc(Cl)c1	103*	6	2	-1	2	2	118*
Cc1cc(NC(=O)CSc2nc3cc(C(=O)NCCCOC(C)C)ccc3c(=O)n2Cc2ccco2)no1	58	16	1	-2	8	0	nt
NC(=S)n1[nH]c(-c2ccc([N+](=O)[O-])cc2)c(N=Nc2ccc(O)cc2)c1=O	107*	10	4	5	20	3	-20
CCOc1cc(N2CCOCC2)c(OCC)cc1NC(=O)c1cc(-c2ccco2)nc2ccccc12	105*	2	4	-4	48	23	67
COc1ccc(C(=O)N[C@H](C(=O)NCCCSc2ccccc2)C(C)C)cc1	nt	-1	0	-4	-5	-2	nt
CCCC(=O)NC(NC(=S)Nc1ccc(N=Nc2ccccc2)cc1)C(Cl)(Cl)Cl (configuration not stated)	100*	-40	30	2	4	36	83*
O=C(CSCc1ccc(Cl)cc1)NCCSCc1ccco1	13	1	1	1	0	0	nt
Cn1/c(=N/N=C/c2ccc([N+](=O)[O-])cc2)sc2ccccc21	-19	nt	nt	nt	nt	nt	nt
CCCCn1c(-c2nonc2N)nc2ccccc21	100*	4	2	-1	19	-6	42
CCCCOc1ccccc1NC(=O)c1ccco1	36	8	0	3	17	-7	nt
Cc1ccc(C(=O)ONc2ccc(N=NC(=O)c3ccccc3O)cc2)cc1	103*	-18	-1	-1	-45	-16	22
NS(=O)(=O)c1ccc(NC(=O)Nc2ccc3c(c2)OCO3)cc1	nt	-13	3	-5	-46	-46	nt
CCOC(=O)Cc1csc(NC(=O)Nc2cccc(Cl)c2)n1	58	-1	2	-1	16	-13	nt
COC(=O)c1c(NC(=S)NN2CCOCC2)sc2c1CCCC2	23	-16	-2	4	-9	4	nt
O=C(N=Nc1c(O)[nH]c2ccccc12)c1cccc(S(=O)(=O)N2CCCCC2)c1	97*	-12	3	14	4	-11	-27
CCc1nc(NCC(C)C)c(C#N)c2c1COC(C)(C)C2	108*	7	0	0	9	-5	71*
O=C(OCn1ncc(Br)c(Br)c1=O)c1c(F)cccc1F	nt	nt	nt	nt	nt	nt	125*
SMILES	CHOP inh	697 NFkB inh	UPR CHOP act	UPR XBP1 act	Jurkat NFkB inh	Gli-Sufu block	CHOP confirm
Cc1cccc(OCC(=O)N/N=C\C=C\c2ccc3c(c2)OCO3)c1C	98*	-40	-2	0	-27	1	95*
O=C(CCc1ccccc1)Nc1cccc(S(=O)(=O)N2CCOCC2)c1	nt	5	0	-1	16	4	nt
COc1cc(SC)ccc1C(=O)NNC(=O)c1cc(C)oc1C	nt	-69	-2	-4	-79	-69	nt
CN1CCN(C2Cc3cc(Cl)ccc3Sc3cc(F)ccc32)CC1 (configuration not stated)	nt	-2	2	4	-8	10	nt
O=S(=O)(Nc1cccc2c1CCCC2)c1cccc(C(F)(F)F)c1	107*	-9	0	3	0	8	120*
COc1ccc2nc(SCC(=O)NC3(C#N)CCCCC3)[nH]c2c1	nt	8	0	-2	4	-1	nt
Cc1cc(Cl)c(S(=O)(=O)N2CCN(c3ccc(F)cc3)CC2)cc1OCC(N)=O	23	-55	0	-3	21	-7	nt
O=C(NNC(=O)C12CC3CC(CC(O)(C3)C1)C2)c1csc(N2CCOCC2)n1	nt	-27	2	-1	-8	-4	nt
COc1ccc(OC)c(/C(O)=C/C(=O)C(=O)Nc2cc(C)cc(C)c2)c1	105*	-1	-1	0	-7	4	-11
CCOC(=O)C1=C(C)NC(=S)NC1c1ccco1 (configuration not stated)	4	-15	1	-1	11	5	nt
COc1ccc(NC(=O)c2cc(-c3cc(C)cc(C)c3O)n[nH]2)cc1Cl	104*	-24	0	2	2	3	102*
Cc1cc(/C=C2\C(=O)NN(c3ccccc3)C2=O)c(C)n1-c1ccccc1O	96*	-77	5	2	-34	4	15
C=CCn1c(SCC(=O)Nc2cc(C)on2)nc2sc3c(c2c1=O)CCCC3	34	2	-1	-1	-3	7	nt
COC(=O)c1ccc2c(=O)n(CCCCCC(=O)N3CCN(c4ccccc4)CC3)c(=O)[nH]c2c1	105*	-21	-6	-4	-4	8	113*
Cc1ccc(-n2ncc3c2CC(C)(C)CC3NC(=O)c2ccc[n+]([O-])c2)cc1 (configuration not stated)	nt	-58	0	-5	4	11	nt
COc1cc(/C=N/NC(=O)c2ccc(NC(=O)C3CCCCC3)cc2)ccc1O	nt	5	-1	-3	6	7	nt
